In BindingDB's records for doi:10.1021/np500803e (Chungbuk National University, 2015) one finds IC50 data, which are given here for eleven molecules.

The structures appear in SMILES notation. Where only a bound is given, the exact number is not on record here.

For the assay, the target named is Signal transducer and activator of transcription 3 (Homo sapiens, UniProt P40763). In words: Inhibition of IL6-induced STAT3 activation in human Hep3B cells after 12 hrs by luciferase assay. A digest of the protocol: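 Hep3B cells stably carrying a pSTAT3-luciferase reporter, 2 × 10^4 cells/well, grown 24 h, then switched to serum-free medium. Stimulated with IL-6 (10 ng/mL) with or without sample for 12 h. Luciferase activity then read. IC50 taken as the mean of triplicate experiments. Stattic and genistein used as positive controls.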
Sequence of Signal transducer and activator of transcription 3 (P40763 whole entry): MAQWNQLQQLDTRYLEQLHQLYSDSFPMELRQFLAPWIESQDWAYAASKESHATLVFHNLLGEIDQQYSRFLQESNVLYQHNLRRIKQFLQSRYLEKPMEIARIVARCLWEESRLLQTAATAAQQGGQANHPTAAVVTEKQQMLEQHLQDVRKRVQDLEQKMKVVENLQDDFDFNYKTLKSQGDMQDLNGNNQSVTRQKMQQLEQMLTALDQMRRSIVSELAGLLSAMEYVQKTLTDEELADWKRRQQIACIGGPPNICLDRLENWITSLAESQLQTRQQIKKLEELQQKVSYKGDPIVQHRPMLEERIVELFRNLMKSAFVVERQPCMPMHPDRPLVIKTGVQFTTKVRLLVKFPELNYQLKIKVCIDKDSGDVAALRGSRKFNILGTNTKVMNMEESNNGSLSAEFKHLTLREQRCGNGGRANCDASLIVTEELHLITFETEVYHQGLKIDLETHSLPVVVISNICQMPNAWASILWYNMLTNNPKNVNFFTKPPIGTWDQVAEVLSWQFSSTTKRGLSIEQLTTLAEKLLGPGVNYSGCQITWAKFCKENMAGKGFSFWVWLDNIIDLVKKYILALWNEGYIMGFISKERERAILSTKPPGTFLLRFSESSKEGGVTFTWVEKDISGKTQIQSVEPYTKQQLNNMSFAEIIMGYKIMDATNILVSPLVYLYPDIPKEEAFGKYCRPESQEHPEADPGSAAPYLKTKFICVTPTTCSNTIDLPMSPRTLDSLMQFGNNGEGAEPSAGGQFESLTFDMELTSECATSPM
For orientation: IC50 means the concentration that gives 50% inhibition. A higher IC50 goes with weaker potency. As for `C=C(C)C(=O)CC[C@](C)(O[C@@H]1O[C@H](CO[C@@H]2O[C@H](CO)[C@@H](O)[C@H](O)[C@H]2O)[C@@H](O)[C@H](O)[C@H]1O)[C@H]1CC[C@]2(C)[C@@H]1[C@H](O)C[C@@H]1[C@@]3(C)C[C@@H](O)[C@H](O)C(C)(C)[C@@H]3CC[C@]12C`, the IC50 was 0.27 µM.
With `C=C(C)C(=O)CC[C@](C)(O[C@@H]1O[C@H](CO[C@@H]2O[C@@H](C)[C@H](O)[C@@H](O)[C@H]2O)[C@@H](O)[C@H](O)[C@H]1O)[C@H]1CC[C@]2(C)[C@@H]1[C@H](O)C[C@@H]1[C@@]3(C)C[C@@H](O)[C@H](O[C@@H]4O[C@H](CO)[C@@H](O)[C@H](O)[C@H]4O[C@@H]4O[C@H](CO)[C@@H](O)[C@H](O)[C@H]4O)C(C)(C)[C@@H]3CC[C@]12C`, the IC50 was determined as 19.2 µM.
On to `CC(C)(/C=C/C[C@](C)(O[C@@H]1O[C@H](CO[C@@H]2O[C@H](CO)[C@@H](O)[C@H](O)[C@H]2O)[C@@H](O)[C@H](O)[C@H]1O)[C@H]1CC[C@]2(C)[C@@H]1[C@H](O)C[C@@H]1[C@@]3(C)C[C@@H](O)[C@H](O)C(C)(C)[C@@H]3CC[C@]12C)OO`, for which the IC50 was over 30 µM.
For `C[C@@H]1O[C@@H](OC[C@H]2O[C@@H](O[C@@](C)(C/C=C/C(C)(C)OO)[C@H]3CC[C@]4(C)[C@@H]3[C@H](O)C[C@@H]3[C@@]5(C)C[C@@H](O)[C@H](O[C@@H]6O[C@H](CO)[C@@H](O)[C@H](O)[C@H]6O[C@@H]6O[C@H](CO)[C@@H](O)[C@H](O)[C@H]6O)C(C)(C)[C@@H]5CC[C@]34C)[C@H](O)[C@@H](O)[C@@H]2O)[C@H](O)[C@H](O)[C@H]1O`, the IC50 is over 30 µM.
Molecule `CC(C)(/C=C/C[C@](C)(O[C@@H]1O[C@H](CO)[C@@H](O)[C@H](O)[C@H]1O)[C@H]1CC[C@]2(C)[C@@H]1[C@H](O)C[C@@H]1[C@@]3(C)C[C@@H](O)[C@H](O[C@@H]4O[C@H](CO)[C@@H](O)[C@H](O)[C@H]4O[C@@H]4O[C@H](CO)[C@@H](O)[C@H](O)[C@H]4O)C(C)(C)[C@@H]3CC[C@]12C)OO` returned an IC50 of over 30 µM.
In turn, `CC(C)/C=C/C[C@](C)(O[C@@H]1O[C@H](CO[C@@H]2O[C@@H](C)[C@H](O)[C@@H](O)[C@H]2O)[C@@H](O)[C@H](O)[C@H]1O)[C@H]1CC[C@]2(C)[C@@H]1[C@H](O)C[C@@H]1[C@@]3(C)C[C@@H](O)[C@H](O[C@@H]4O[C@H](CO)[C@@H](O)[C@H](O)[C@H]4O[C@@H]4O[C@H](CO)[C@@H](O)[C@H](O)[C@H]4O)C(C)(C)[C@@H]3CC[C@]12C` showed an IC50 of over 30 µM.
Molecule `C[C@@H]1O[C@@H](OC[C@H]2O[C@@H](O[C@@](C)(C/C=C/C(C)(C)O)[C@H]3CC[C@]4(C)[C@@H]3[C@H](O)C[C@@H]3[C@@]5(C)C[C@@H](O)[C@H](O[C@@H]6O[C@H](CO)[C@@H](O)[C@H](O)[C@H]6O)C(C)(C)[C@@H]5CC[C@]34C)[C@H](O)[C@@H](O)[C@@H]2O)[C@H](O)[C@H](O)[C@H]1O` had an IC50 of 17.1 µM.
In turn, `CC(C)/C=C/C[C@](C)(O[C@@H]1O[C@H](CO[C@@H]2O[C@@H](C)[C@H](O)[C@@H](O)[C@H]2O)[C@@H](O)[C@H](O)[C@H]1O)[C@H]1CC[C@]2(C)[C@@H]1[C@H](O)C[C@@H]1[C@@]3(C)C[C@@H](O)[C@H](O[C@@H]4O[C@H](CO)[C@@H](O)[C@H](O)[C@H]4O)C(C)(C)[C@@H]3CC[C@]12C` had an IC50 of 17.6 µM.
Molecule `C=C(C)C(=O)CC[C@](C)(O[C@@H]1O[C@H](CO[C@@H]2O[C@@H](C)[C@H](O)[C@@H](O)[C@H]2O)[C@@H](O)[C@H](O)[C@H]1O)[C@H]1CC[C@]2(C)[C@@H]1[C@H](O)C[C@@H]1[C@@]3(C)C[C@@H](O)[C@H](O)C(C)(C)[C@@H]3CC[C@]12C` had an IC50 of 0.59 µM.
For `CC(C)/C=C/C[C@](C)(O[C@@H]1O[C@H](CO[C@@H]2O[C@@H](C)[C@H](O)[C@@H](O)[C@H]2O)[C@@H](O)[C@H](O)[C@H]1O)[C@H]1CC[C@]2(C)[C@@H]1[C@H](O)C[C@@H]1[C@@]3(C)CC[C@H](O[C@@H]4O[C@H](CO)[C@@H](O)[C@H](O)[C@H]4O[C@@H]4O[C@H](CO)[C@@H](O)[C@H](O)[C@H]4O)C(C)(C)[C@@H]3CC[C@]12C`, the IC50 came out at 4 µM.
As for `CC(C)/C=C/C[C@](C)(O[C@@H]1O[C@H](CO[C@@H]2O[C@@H](C)[C@H](O)[C@@H](O)[C@H]2O)[C@@H](O)[C@H](O)[C@H]1O)[C@H]1CC[C@]2(C)[C@@H]1[C@H](O)C[C@@H]1[C@@]3(C)C[C@@H](O)[C@H](O)C(C)(C)[C@@H]3CC[C@]12C`, the figure is 0.5 µM.
